According to ChEMBL document CHEMBL3745678, “Novel β-Carboline/Hydroxamic Acid Hybrids Targeting Both Histone Deacetylase and DNA Display High Anticancer Activity via Regulation of the p53 Signaling Pathway” (J Med Chem, 2015):
Active and inactive are the calls of the source. The calls are words filed in the database; no cut-off is given here.

Columns and labels:
Mus musculus [1] = test: Acute toxicity in ICR mouse assessed as abnormal activity at 240 mg/kg, ip measured for 14 days; assay type: organism-based; conditions: in vivo, 336 h
Procedure, shortened: (§1)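 Female ICR mice, single intraperitoneal injection at 585.9, 468.8, […], 300 or 240 mg/kg, or vehicle control, n = 10 per group. Deaths counted at 1 h, 4 h, daily on days 1-4 and over days 5-14. Eating, drinking, body weight and activity observed for 14 days, with survival (%) taken on day 14. LD50 calculated from mortality.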

Histone deacetylase 1 = Histone deacetylase 1 (Homo sapiens, UniProt Q13547); test: Inhibition of recombinant human HDAC1 using Boc-Lys (Ac)-AMC as substrate after 60 mins by fluorometric analysis
Sequence of Histone deacetylase 1 (Q13547 whole entry): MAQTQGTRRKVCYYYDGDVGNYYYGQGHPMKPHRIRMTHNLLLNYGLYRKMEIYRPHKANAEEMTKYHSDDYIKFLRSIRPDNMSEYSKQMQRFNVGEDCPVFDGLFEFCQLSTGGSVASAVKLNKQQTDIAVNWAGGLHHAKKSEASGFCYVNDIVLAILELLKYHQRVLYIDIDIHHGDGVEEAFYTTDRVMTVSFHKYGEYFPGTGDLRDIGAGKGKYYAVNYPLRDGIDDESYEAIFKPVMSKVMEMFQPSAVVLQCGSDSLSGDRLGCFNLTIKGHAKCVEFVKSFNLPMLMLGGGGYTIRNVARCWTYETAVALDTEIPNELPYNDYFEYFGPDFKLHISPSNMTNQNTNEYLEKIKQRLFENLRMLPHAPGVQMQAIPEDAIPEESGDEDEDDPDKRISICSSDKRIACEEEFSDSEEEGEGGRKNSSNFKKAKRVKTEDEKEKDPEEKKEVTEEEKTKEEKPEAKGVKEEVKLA

[2] = Acute toxicity in ip dosed ICR mouse measured for 14 days; assay type: organism-based; conditions: in vivo; procedure, shortened: as §1
[3] = Acute toxicity in ICR mouse assessed as survival rate at 300 mg/kg, ip measured on day 14; assay type: organism-based; conditions: in vivo; procedure, shortened: as §1
Mus musculus [4] = test: Acute toxicity in ICR mouse assessed as death at 240 to 375 mg/kg, ip measured after 4 hrs; assay type: organism-based; conditions: in vivo; procedure, shortened: as §1
LoVo = test: Antiproliferative activity against human LoVo cells assessed as cell viability after 48 hrs by MTT assay; assay type: functional, cell-based
[5] = Downregulation of Bcl2 expression in human HCT116 cells after 48 hrs by western blot analysis; assay type: functional, cell-based; conditions: HCT-116
Procedure, shortened: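 HCT116 cells treated 48 h with or without compound. Western blots probed for Bax, Bcl-2, cleaved caspase-3 and PARP. Band intensities relative to β-actin by densitometry; means ± SD from three separate experiments.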

[6] = Acute toxicity in ICR mouse assessed as survival rate at 375 mg/kg, ip measured on day 14; assay type: organism-based; conditions: in vivo; procedure, shortened: as §1
Mus musculus [7] = test: Acute toxicity in ICR mouse assessed as death at 240 to 585.9 mg/kg, ip measured after 4 hrs; assay type: organism-based; conditions: in vivo; procedure, shortened: as §1
HCT-116 [8] = test: Induction of apoptosis in human HCT116 cells at 5 uM after 48 hrs by annexin V-FITC/propidium iodide staining-based flow cytometric analysis; assay type: functional
Procedure, shortened: (§2)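 HCT116 cells cultured overnight, then exposed in triplicate for 48 h to 0.1, 1.0 or 5.0 µM, SAHA 5.0 µM or vehicle. Stained with FITC-Annexin V/PI for 15 min at room temperature.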

[9] = Acute toxicity in ICR mouse assessed as survival rate at 585.9 mg/kg, ip measured on day 14; assay type: organism-based; conditions: in vivo; procedure, shortened: as §1
[10] = Antitumor activity against human HCT116 cells xenografted in BALB/c mouse assessed as tumor growth inhibition at 90 mg/kg, po measured twice per week over 22 days; assay type: functional; conditions: HCT-116, po, 528 h, read-out: TGI
HCT-116 [11] = test: Potency index, ratio of SAHA IC50 to compound IC50 for human HCT116 cells; assay type: functional
Procedure, shortened: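 HCT116 cells seeded at 10^4 cells/ml and adhered overnight, then treated 48 h over a concentration series with 0.1% DMSO as control. MTT readout; IC50 derived from inhibition % = (1 − OD treated/OD control) × 100, three independent measurements. Index = SAHA IC50 ÷ compound IC50.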

HCT-116 [12] = test: Induction of apoptosis in human HCT116 cells after 48 hrs by annexin V-FITC/propidium iodide staining-based flow cytometric analysis; assay type: functional, cell-based; procedure, shortened: as §2
Mus musculus [13] = test: Acute toxicity in ICR mouse assessed as death at 240 mg/kg, ip measured for 14 days; assay type: organism-based; conditions: in vivo, 336 h; procedure, shortened: as §1
Mus musculus [14] = test: Acute toxicity in ICR mouse assessed as death at 240 to 300 mg/kg, ip measured after 5 to 14 days; assay type: organism-based; conditions: in vivo; procedure, shortened: as §1
[15] = Antitumor activity against human HCT116 cells xenografted in BALB/c mouse assessed as tumor weight at 90 mg/kg, po measured twice per week over 22 days (reference value: 1.38 +/- 0.13 g); assay type: functional, HCT-116
[16] = Acute toxicity in ICR mouse assessed as survival rate at 240 mg/kg, ip measured on day 14; assay type: organism-based; conditions: in vivo; procedure, shortened: as §1
[17] = Cytotoxicity against rat IEC-18 cells assessed as survival after 48 hrs by MTT assay; assay type: cell-based
Procedure, shortened: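 HCT116 and rat IEC-18 cells incubated 48 h over a 0–5 µM range. Viability measured by MTT and expressed as % of control. GI50 taken from the inhibition curves; three independent experiments.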

Mus musculus [18] = test: Acute toxicity in ICR mouse assessed as abnormality in eating at 240 mg/kg, ip measured for 14 days; assay type: organism-based; conditions: in vivo, 336 h; procedure, shortened: as §1
[19] = target: Cellular tumor antigen p53 (Homo sapiens) (UniProt P04637); test: Activation of p53 in human HCT116 cell at 0.1 to 5 uM after 12 hrs by western blot analysis; assay type: cell-based; conditions: HCT-116
Sequence of Cellular tumor antigen p53 (Homo sapiens) (P04637 whole entry, looked up): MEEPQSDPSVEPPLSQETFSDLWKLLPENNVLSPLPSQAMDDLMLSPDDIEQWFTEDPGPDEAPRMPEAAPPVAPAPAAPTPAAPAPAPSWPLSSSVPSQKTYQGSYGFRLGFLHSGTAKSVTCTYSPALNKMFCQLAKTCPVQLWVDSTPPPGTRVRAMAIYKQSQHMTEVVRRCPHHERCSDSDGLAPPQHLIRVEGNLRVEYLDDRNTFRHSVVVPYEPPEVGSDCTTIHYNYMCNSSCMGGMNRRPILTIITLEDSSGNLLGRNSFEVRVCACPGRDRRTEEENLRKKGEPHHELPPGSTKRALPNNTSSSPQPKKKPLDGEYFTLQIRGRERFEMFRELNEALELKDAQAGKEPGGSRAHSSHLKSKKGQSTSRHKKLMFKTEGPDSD
Procedure, shortened: (§3)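 HCT116 cells exposed 12 h to compound or vehicle, then lysed on ice in PBS with 1% NP-40, 0.5% deoxycholate, 0.1% SDS and protease inhibitors. Up to 50 µg protein run on SDS-PAGE and immunoblotted for phospho-p53 (Ser15), p53 and p21. Bands quantified by densitometry against β-actin; mean ± SD of three experiments.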

HCT-116 [20] = test: Induction of DNA damage in human HCT116 cells assessed as histone H2AX phosphorylation at S139 at 1 to 5 uM after 12 hrs by western blot analysis; assay type: functional, cell-based
Procedure, shortened: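 DNA-damage marker. HCT116 cells treated 12 h with compound or vehicle. Lysates immunoblotted with anti-H2AX S139ph, and β-actin served as the control. Relative levels were obtained by densitometric scanning; means ± SD of three separate experiments.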

HDAC6 (Homo sapiens) = test: Selectivity index, ratio of IC50 for human recombinant HDAC8 to IC50 for human recombinant HDAC6
SW480 = test: Antiproliferative activity against human SW480 cells assessed as cell viability after 48 hrs by MTT assay; assay type: functional, cell-based; conditions: SW480, 48 h
Mus musculus [21] = test: Acute toxicity in ICR mouse assessed as death at 240 mg/kg, ip measured after 4 days; assay type: organism-based; conditions: in vivo, 96 h; procedure, shortened: as §1
[22] = target: Cellular tumor antigen p53 (Homo sapiens) (UniProt P04637); test: Induction of p53 activation in human HCT116 cells assessed as upregulation of p21 expression at 0.1 to 5 uM after 12 hrs by western blot analysis; assay type: cell-based; conditions: HCT-116; procedure, shortened: as §3
[23] = Antiproliferative activity against human SW620 cells assessed as cell viability after 48 hrs by MTT assay; assay type: functional, cell-based; conditions: SW-620, 48 h

Compound: COc1ccc(-c2nc(NC(=O)NCCCC(=O)NO)cc3c2[nH]c2ccccc23)cc1
- Activity (Mus musculus [1]): Non-toxic
- IC50 (Histone deacetylase 1): 26 nM
- LD50 at 336 h [2]: 472 mg/kg
- survival at 14 day [3]: 90%
- Activity (Mus musculus [4]): Non-toxic
- IC50 (LoVo): 1630 nM
- Activity [5]: Dose-dependent effect
- survival at 14 day [6]: 70%
- Activity (Mus musculus [7]): Non-toxic
- Activity (HCT-116 [8]): 73.9%
- survival at 14 day [9]: 30%
- inhibition in vivo at 90 mg/kg [10]: 61.6%
- Ratio IC50 (HCT-116 [11]): 7
- Activity (HCT-116 [12]): Dose-dependent effect
- Activity (Mus musculus [13]): Non-toxic
- Activity (Mus musculus [14]): Non-toxic
- Activity [15]: 0.53 g
- survival at 14 day [16]: 100%
- GI50 at 48 h [17]: 5460 nM
- Activity (Mus musculus [18]): Non-toxic
- Activity [19]: Active
- Activity (HCT-116 [20]): Active
- Ratio IC50 (HDAC6 (Homo sapiens)): 5
- IC50 (SW480): 1160 nM
- Activity (Mus musculus [21]): Non-toxic
- Activity [22]: Active
- IC50 [23]: 940 nM
